Article PMC4824005 (Nature structural & molecular biology, 2015)

Test system: Shc1 phosphorylated at Tyr239 and Tyr240 in MCF10A cells
Experiment: Immunoblot of dual Shc1 phosphorylation in MCF10A cells
Format: cell-based
Conditions: 1ng/mL EGF, 3 min
Method in brief: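 MCF10A cells (STR-authenticated, mycoplasma-free) were kept in HuMEC medium and held 16 h in growth-factor-free medium before pretreatment with test compound and EGF stimulation. Cells were lysed in RIPA buffer containing protease and phosphatase inhibitors. Lysates were separated by SDS-PAGE, transferred to nitrocellulose and immunoblotted with phospho-Shc and total Shc antibodies.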

B1: EGF: EGF, used at 1ng/mL to stimulate MCF10A cells (protein, UniProt P01133 23-1207, looked up)
Pro-epidermal growth factor: PQHWSCPEGTLAGNGNSTCVGPAPFLIFSHGNSIFRIDTEGTNYEQLVVDAGVSVIMDFHYNEKRIYWVDLERQLLQRVFLNGSRQERVCNIEKNVSGMAINWINEEVIWSNQQEGIITVTDMKGNNSHILLSALKYPANVAVDPVERFIFWSSEVAGSLYRADLDGVGVKALLETSEKITAVSLDVLDKRLFWIQYNREGSNSLICSCDYDGGSVHISKHPTQHNLFAMSLFGDRIFYSTWKMKTIWIANKHTGKDMVRINLHSSFVPLGELKVVHPLAQPKAEDDTWEPEQKLCKLRKGNCSSTVCGQDLQSHLCMCAEGYALSRDRKYCEDVNECAFWNHGCTLGCKNTPGSYYCTCPVGFVLLPDGKRCHQLVSCPRNVSECSHDCVLTSEGPLCFCPEGSVLERDGKTCSGCSSPDNGGCSQLCVPLSPVSWECDCFPGYDLQLDEKSCAASGPQPFLLFANSQDIRHMHFDGTDYGTLLSQQMGMVYALDHDPVENKIYFAHTALKWIERANMDGSQRERLIEEGVDVPEGLAVDWIGRRFYWTDRGKSLIGRSDLNGKRSKIITKENISQPRGIAVHPMAKRLFWTDTGINPRIESSSLQGLGRLVIASSDLIWPSGITIDFLTDKLYWCDAKQSVIEMANLDGSKRRRLTQNDVGHPFAVAVFEDYVWFSDWAMPSVMRVNKRTGKDRVRLQGSMLKPSSLVVVHPLAKPGADPCLYQNGGCEHICKKRLGTAWCSCREGFMKASDGKTCLALDGHQLLAGGEVDLKNQVTPLDILSKTRVSEDNITESQHMLVAEIMVSDQDDCAPVGCSMYARCISEGEDATCQCLKGFAGDGKLCSDIDECEMGVPVCPPASSKCINTEGGYVCRCSEGYQGDGIHCLDIDECQLGEHSCGENASCTNTEGGYTCMCAGRLSEPGLICPDSTPPPHLREDDHHYSVRNSDSECPLSHDGYCLHDGVCMYIEALDKYACNCVVGYIGERCQYRDLKWWELRHAGHGQQQKVIVVAVCVVVLVMLLLLSLWGAHYYRTQKLLSKNPKNPYEESSRDVRSRRPADTEDGMSSCPQPWFVVIKEHQDLKNGGQPVAGEDGQAADGSMQPTSWRQEPQLCGMGTEQGCWIPVSSDKGSCPQVMERSFHMPSYGTQTLEGGVEKPHSLLSANPLWQQRALDPPHQMELTQ
modifications: Pro-epidermal growth factor
  EGF-stimulated phosphorylation of Shc1 at both Tyr239 and Tyr240: significant phosphorylation of both Tyr239 and Tyr240 was detected
